Laboratory results taken from ChEMBL document CHEMBL4321861, “An Underlying Mechanism of Dual Wnt Inhibition and AMPK Activation: Mitochondrial Uncouplers Masquerading as Wnt Inhibitors” (J Med Chem, 2019).
Activity calls are given as the source filed them. The calls are words filed in the database; no cut-off is given here.

Tests used:
HEK293 [1] = assay: Inhibition of LiCl-activated Wnt signaling in HEK293 cells at 3 uM by TOPFlash reporter gene assay; assay type: cell-based; details: Homo sapiens
How it was run: (§1)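 Stable HEK293T Super 8xTOPFlash reporter line (pGL4.83 backbone, puromycin-selected), stimulated with 25 mM LiCl to stabilize β-catenin. Treated with compound in DMSO or DMSO. Luciferase read in 96- or 24-well format. AMPK inhibitor compound C used at 5 μM where applied. At least three independent repeats.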

Liver [2] = assay: Uncoupling of mitochondrial oxidative phosphorylation in mouse liver mitochondria assessed as increase in oxygen consumption rate in presence of oligomycin A by seahorse XFe96 analyser based assay
How it was run: (§2)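 Mouse liver mitochondria isolated by differential centrifugation in mannitol/sucrose/HEPES/EGTA buffer, pH 7.2. Loaded at 6 μg/well in KCl/HEPES/MgCl2/KH2PO4 respiration buffer, pH 7.2, at 37 °C. OCR measured on XFe96.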

[3] = molecular target: T1, AMP-activated protein kinase, AMPK (Homo sapiens) (UniProt P54646+O43741+P54619+Q9UGJ0+Q9Y478+Q13131+Q9UGI9); assay: Activation of AMPK (unknown origin) assessed as […] phosphorylation at S79 residue at 3 uM by Western blot analysis; assay type: protein-complex assay
How it was run: (§3)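 Cells lysed in 50 mM HEPES, 100 mM NaCl, 2 mM EDTA, 1% glycerol, 50 mM NaF, 1 mM Na3VO4, 1% Triton X-100 with protease inhibitors. Western blot probed for total and phospho-AMPK and total and phospho-ACC, with actin loading control. Compounds given in DMSO. At least three independent repeats.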

[4] = molecular target: T1, AMP-activated protein kinase, AMPK (Homo sapiens); assay: Activation of AMPK (unknown origin) assessed as increase in AMPK phosphorylation at T172 residue at 3 uM by Western blot analysis; assay type: protein-complex assay; how it was run: as §3
HEK293 [5] = assay: Inhibition of LiCl-activated Wnt signaling in HEK293 cells at 10 uM by TOPFlash reporter gene assay; assay type: cell-based; details: Homo sapiens; how it was run: as §1
DLD-1 [6] = assay: Inhibition of mitochondrial oxidative phosphorylation in human DLD1 cells assessed as reduction in oxygen consumption rate by seahorse XFe96 analyser based assay; details: Mitochondria
How it was run: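 DLD-1 cells, ~3×10^4 per well, seeded a day ahead; medium switched to Seahorse XF modified medium with 25 mM glucose and 1 mM pyruvate. Mitochondrial stress test: 1 μM oligomycin A, test compound in DMSO in place of FCCP, then 1.0 μM rotenone plus 1.0 μM antimycin A. OCR recorded; ATP production rate by real-time ATP rate assay.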

Homo sapiens [7] = organism: Homo sapiens; assay: Inhibition of Wnt in human SW620 cells assessed as reduction in cyclin-D1 expression at 1 uM by Western blot analysis; assay type: cell-based
How it was run: (§4)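 Colorectal cancer cells (DLD-1, LS174T, SW620) treated with a compound dose series in DMSO. Lysates immunoblotted for Axin2, c-Myc and cyclin D1. At least three independent repeats.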

LS174T [8] = assay: Induction of mitochondrial dysfunction in human LS174T cells assessed as increase in glycolytic ATP production at 3 uM by Seahorse XF real-time assay; details: Mitochondria
How it was run: (§5)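 About 3×10^4 cells seeded per well in XF96 plates. Next day medium switched to Seahorse XF medium with 25 mM glucose and 1 mM pyruvate. Compound given at 3 μM in DMSO; FCCP 1 μM as reference. Mitochondrial and glycolytic ATP production rates measured by XF Real-Time ATP Rate Assay.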

DLD-1 [9] = assay: Cytotoxicity against human DLD1 cells assessed as reduction in cell viability by Vi-Cell XR cell viability analyzer-based assay; assay type: functional
How it was run: (§6)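 Colon cancer cells plated at 3.5×10^4 per well in 12-well plates. LS174T were in EMEM + 10% FBS; DLD-1 were in DMEM + 10% FBS. After 24 h, compound in DMSO added (DMSO control). Cell number and viability counted on a Vi-Cell XR analyzer. Triplicate wells.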

Homo sapiens [10] = organism: Homo sapiens; assay: Inhibition of Wnt in human DLD1 cells assessed as reduction in Axin2 expression at 1 to 3 uM by Western blot analysis; assay type: cell-based; how it was run: as §4
[11] = molecular target: T1, AMP-activated protein kinase, AMPK (Homo sapiens); assay: Activation of AMPK in human LS174T cells assessed as […] phosphorylation at S79 residue at 3 uM by Western blot analysis; assay type: cell-based; how it was run: as §3
DLD-1 [12] = assay: Uncoupling of mitochondrial oxidative phosphorylation in human DLD1 cells assessed as increase in oxygen consumption rate at 3 uM in presence of oligomycin A by seahorse XFe96 analyser based assay; details: Mitochondria
How it was run: (§7)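 DLD-1 cells, about 3×10^4 per XF96 well, in XF medium with 25 mM glucose and 1 mM pyruvate. Mito stress sequence: oligomycin A 1 μM, then test compound 3 μM in DMSO in place of FCCP (FCCP 1 μM as control), then rotenone/antimycin A 1 μM each. Oxygen consumption rate recorded.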

Homo sapiens [13] = organism: Homo sapiens; assay: Inhibition of Wnt in human DLD1 cells assessed as reduction in cyclin-D1 expression at 1 to 3 uM by Western blot analysis; assay type: cell-based; how it was run: as §4
LS174T [14] = assay: Inhibition of Wnt in human LS174T cells assessed as reduction in c-Myc expression at 1 uM by Western blot analysis; assay type: cell-based; how it was run: as §4
LS174T [15] = assay: Inhibition of LiCl-induced Wnt signaling in human LS174T cells assessed as reduction in beta-catenin accumulation; assay type: cell-based
LS174T [16] = assay: Cytotoxicity against human LS174T cells assessed as reduction in cell viability by Vi-Cell XR cell viability analyzer-based assay; assay type: functional; how it was run: as §6
DLD-1 [17] = assay: Induction of mitochondrial membrane potential disruption in human DLD1 cells at 3 uM measured after 2 hrs by TMRM staining based fluorescence microscopic analysis; details: Mitochondria
How it was run: (§8)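 Cells grown one day in 24-well plates: DLD-1 in DMEM + 10% serum, LS174T in RPMI1640 + 5% serum. Treated 2 h with compound in DMSO or DMSO, then stained with 100 nM TMRM for 15 min. Rinsed once with PBS and imaged by fluorescence microscopy at 568 nm.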

DLD-1 [18] = assay: Induction of mitochondrial dysfunction in human DLD1 cells assessed as increase in glycolytic ATP production at 3 uM by Seahorse XF real-time assay; details: Mitochondria; how it was run: as §5
LS174T [19] = assay: Induction of mitochondrial dysfunction in human LS174T cells assessed as reduction in mitochondrial ATP production at 3 uM by Seahorse XF real-time assay; details: Mitochondria; how it was run: as §5
Homo sapiens [20] = organism: Homo sapiens; assay: Inhibition of Wnt in human DLD1 cells assessed as reduction in c-Myc expression at 1 to 3 uM by Western blot analysis; assay type: cell-based; how it was run: as §4
Homo sapiens [21] = organism: Homo sapiens; assay: Inhibition of Wnt in human SW620 cells assessed as reduction in Axin2 expression at 1 uM by Western blot analysis; assay type: cell-based; how it was run: as §4
HEK293 [22] = assay: Inhibition of LiCl-activated Wnt signaling in HEK293 cells at 3 uM in presence of AMPK inhibitor compound C by TOPFlash reporter gene assay; assay type: cell-based; details: Homo sapiens; how it was run: as §1
LS174T [23] = assay: Inhibition of Wnt in human LS174T cells assessed as reduction in cyclin-D1 expression at 1 uM by Western blot analysis; assay type: cell-based; how it was run: as §4
HEK293 [24] = assay: Inhibition of LiCl-activated Wnt signaling in HEK293 cells at 0.5 uM by TOPFlash reporter gene assay; assay type: cell-based; details: Homo sapiens; how it was run: as §1
DLD-1 [25] = assay: Induction of mitochondrial dysfunction in human DLD1 cells assessed as reduction in mitochondrial ATP production at 3 uM by Seahorse XF real-time assay; details: Mitochondria; how it was run: as §5
LS174T [26] = assay: Inhibition of Wnt in human LS174T cells assessed as reduction in Axin2 expression at 1 uM by Western blot analysis; assay type: cell-based; how it was run: as §4
HEK293 [27] = assay: Effect on FOP reporter expression in LiCl-induced HEK293T cells incubated for 24 hrs by luciferase reporter gene assay; assay type: functional, cell-based; details: Homo sapiens
How it was run: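 HEK293T cells transiently transfected with Super 8x TOPFlash or 8x FOPFlash plus control Renilla reporter. Wnt signaling activated with LiCl or Wnt3A. Cells treated with DMSO or compound in DMSO. Luciferase activity read.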

LS174T [28] = assay: Induction of mitochondrial membrane potential disruption in human LS174T cells at 3 uM measured after 2 hrs by TMRM staining based fluorescence microscopic analysis; details: Mitochondria; how it was run: as §8
DLD-1 [29] = assay: Uncoupling of mitochondrial oxidative phosphorylation in human DLD1 cells at 3 uM in presence of oligomycin A by seahorse XFe96 analyser based assay; details: Mitochondria; how it was run: as §7
Homo sapiens [30] = organism: Homo sapiens; assay: Inhibition of Wnt in human SW620 cells assessed as reduction in c-Myc expression at 1 uM by Western blot analysis; assay type: cell-based; how it was run: as §4
[31] = molecular target: T1, AMP-activated protein kinase, AMPK (Homo sapiens); assay: Activation of AMPK in human LS174T cells assessed as increase in AMPK phosphorylation at T172 residue at 3 uM by Western blot analysis; assay type: cell-based; how it was run: as §3
Liver [32] = assay: Uncoupling of mitochondrial oxidative phosphorylation in mouse liver mitochondria assessed as increase in oxygen consumption rate at 1 to 5 uM in presence of oligomycin A by seahorse XFe96 analyser based assay; how it was run: as §2
LS174T [33] = assay: Inhibition of glucose metabolism in human LS174T cells assessed as reduction in ATP level at 10 mM by luminescence assay; assay type: functional, cell-based
HEK293 [34] = assay: Inhibition of LiCl-activated Wnt signaling in HEK293 cells at […] by TOPFlash reporter gene assay; assay type: cell-based; details: Homo sapiens
How it was run: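 Stable HEK293T line carrying Super 8xTOPFlash subcloned into pGL4.83 (hRlucP/Puro), selected with puromycin; Wnt signaling activated with 25 mM LiCl, compound added in DMSO (DMSO control); luciferase reporter readout. At least three independent repeats.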

With `O=[N+]([O-])c1ccc(NS(=O)(=O)c2cc(Cl)ccc2Cl)c2ccccc12` the inhibition (HEK293 [1]) was “Active”, the Activity (Liver [2]) was “Dose-dependent effect” and the Activity [3] was “Active”. For the same molecule, the Activity [4] was “Active”.
With `N#Cc1c(O)c2c(-c3ccc(-c4ccccc4O)cc3)csc2[nH]c1=O` the inhibition (HEK293 [5]) was “inactive”.
In the case of `CC[C@@H]1/C=C/C=C/C[C@H](C)[C@@H](O)[C@](C)(O)C(=O)[C@H](C)[C@@H](O)[C@H](C)C(=O)[C@H](C)[C@@H](O)[C@H](C)/C=C/C(=O)O[C@H]2[C@@H](C)[C@@H](CC1)O[C@@]1(CC[C@@H](C)[C@@H](C[C@@H](C)O)O1)[C@@H]2C`, the inhibition (DLD-1 [6]) is reported as “Active”.
With `O=C(Nc1nnc(C(F)(F)F)s1)NC(CC(F)(F)F)(C(F)(F)F)C(F)(F)F` the inhibition (Homo sapiens [7]) was “Active”, the Activity (LS174T [8]) was “Active” and the IC50 (DLD-1 [9]) was 960 nM. For the same molecule, the inhibition (Homo sapiens [10]) was “Active”, the Activity [11] was “Active” and the Activity (DLD-1 [12]) was “Active”. The inhibition (Homo sapiens [13]) was “Active”, the inhibition (LS174T [14]) was “Active” and the inhibition (LS174T [15]) was “Active”. The IC50 (LS174T [16]) was 800 nM, the Activity (DLD-1 [17]) was “Active” and the Activity (DLD-1 [18]) was “Active”. The Activity (LS174T [19]) was “Active”, the inhibition (Homo sapiens [20]) was “Active” and the inhibition (Homo sapiens [21]) was “Active”. For the same molecule, the inhibition (HEK293 [22]) was “Active”, the inhibition (LS174T [23]) was “Active” and the inhibition (HEK293 [24]) was “inactive”. For the same molecule, the Activity (DLD-1 [25]) was “Active”, the inhibition (LS174T [26]) was “Active” and the Activity (HEK293 [27]) was “inactive”. For the same molecule, the Activity (LS174T [28]) was “Active”, the Activity (DLD-1 [29]) was “Active” and the inhibition (Homo sapiens [30]) was “Active”. For the same molecule, the Activity [31] was “Active”.
With `Cc1cc([N+](=O)[O-])ccc1N(C)S(=O)(=O)c1cc(Cl)ccc1Cl` the inhibition (HEK293 [1]) was “inactive”, the Activity [3] was “inactive” and the Activity [4] was “inactive”. The Activity (Liver [32]) was “inactive”.
In the case of `OC[C@H]1OC(O)C[C@@H](O)[C@@H]1O` (some centres not stated), the inhibition (LS174T [33]) is reported as “Active” and the inhibition (HEK293 [34]) is reported as “Active”.
